Results reported in ChEMBL document CHEMBL1817614, “Inhibitory effects of chalcone glycosides isolated from Brassica rapa L. 'hidabeni' and their synthetic derivatives on LPS-induced NO production in microglia” (Bioorg Med Chem, 2011).
The source made the active and inactive calls. The rule behind the calls is not given here.

How the values were obtained:
HAPI [1] = assay: Antiinflammatory activity in rat HAPI cells assessed as inhibition of LPS-induced iNOS mRNA expression at 50 uM treated 30 mins before LPS challenge measured after 6 hrs by RT-PCR analysis; format: functional, cell-based
Procedure, shortened: (§1)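 HAPI cells were seeded in 1% FCS DMEM and treated the next day. Compound (50 µM) was present 30 min before and during LPS (100 ng/mL) for 6 h. RT-PCR used GAPDH normalization. IFN-β ran 35 cycles with anneal at 54 °C; IL-1β ran 30 cycles with anneal at 58 °C. Data are % of LPS alone, mean SEM, n = 3.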

HAPI [2] = assay: Antiinflammatory activity in rat HAPI cells assessed as inhibition of LPS-induced nitric oxide production at 50 uM treated 30 mins before LPS challenge measured after 24 hrs by Griess method; format: functional, cell-based
Procedure, shortened: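 About 1.0 × 10⁵ HAPI cells per well were seeded in 1% FCS DMEM. The next day, compound (50 µM) was present 30 min before and during LPS (100 ng/mL) for 24 h. Medium nitrite was read by Griess kit. Data are fold induction vs untreated cells, mean SD, n = 3 or 4.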

HAPI [3] = assay: Antiinflammatory activity in rat HAPI cells assessed as inhibition of LPS-induced IL1-beta mRNA expression at 50 uM treated 30 mins before LPS challenge measured after 6 hrs by RT-PCR analysis; format: functional, cell-based; procedure, shortened: as §1
HAPI [4] = assay: Inhibition of LPS-induced NF-kappaB nuclear translocation in rat HAPI cell nuclear extracts at 50 uM treated 30 mins before LPS challenge measured after 3 hrs by immunoblot analysis; format: cell-based
Procedure, shortened: (§2)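 Compound (50 µM) or vehicle was given 30 min before LPS (100 ng/mL) for 3 h. Nuclear extracts were made by NP-40 lysis and 0.4 M NaCl HEPES pH 7.8 extraction. Extract (10 µg) was immunoblotted for NF-κB p65 or STAT1 (1:1,000), with ABC chemiluminescence detection. Blots shown represent three experiments.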

HAPI [5] = assay: Inhibition of LPS-induced ERK phosphorylation in rat HAPI cell lysates at 50 uM treated 30 mins before LPS challenge measured after 1 hr by immunoblot analysis; format: cell-based
Procedure, shortened: (§3)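 Compound (50 µM) or vehicle was given 30 min before LPS (100 ng/mL) for 1 h. Whole-cell lysates were made in Tris pH 7.4 Triton buffer with phosphatase inhibitors. Lysate (40 µg) was run on SDS-PAGE and immunoblotted with phospho-specific and total MAPK antibodies (1:1,000), biotin secondary/ABC and chemiluminescence. Blots shown represent three experiments.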

HAPI [6] = assay: Inhibition of LPS-induced JNK phosphorylation in rat HAPI cell lysates at 50 uM treated 30 mins before LPS challenge measured after 1 hr by immunoblot analysis; format: cell-based; procedure, shortened: as §3
HAPI [7] = assay: Inhibition of LPS-induced p38 phosphorylation in rat HAPI cell lysates at 50 uM treated 30 mins before LPS challenge measured after 1 hr by immunoblot analysis; format: cell-based; procedure, shortened: as §3
HAPI [8] = assay: Inhibition of LPS-induced STAT1 nuclear translocation in rat HAPI cell nuclear extracts at 50 uM treated 30 mins before LPS challenge measured after 3 hrs by immunoblot analysis; format: cell-based; procedure, shortened: as §2
HAPI [9] = assay: Antiinflammatory activity in rat HAPI cells assessed as inhibition of LPS-induced IFN-R mRNA expression at 50 uM treated 30 mins before LPS challenge measured after 6 hrs by RT-PCR analysis; format: functional, cell-based
Procedure, shortened: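 Cells were seeded in 1% FCS DMEM and treated the next day. Compound (50 µM) was present 30 min before and during LPS (100 ng/mL) for 6 h. IFN-R RT-PCR ran 35 cycles with anneal at 55 °C and was normalized to GAPDH. Data are fold change vs untreated cells, mean SEM, n = 3.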

HAPI [10] = assay: Antiinflammatory activity in rat HAPI cells assessed as inhibition of IFN-gamma-induced iNOS mRNA expression at 50 uM treated 30 mins before LPS challenge measured after 8 hrs by RT-PCR analysis; format: functional, cell-based
Procedure, shortened: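 HAPI rat microglia were grown in DMEM with 10% heat-inactivated FCS at 37 °C. Compound (50 µM) was added 30 min before and kept during IFN-γ (100 ng/mL) for 8 h. Total RNA was taken for RT-PCR, gel densitometry and normalization to GAPDH. Data are % of IFN-γ alone, mean SEM, n = 3.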

HAPI [11] = assay: Inhibition of LPS-induced STAT1 phosphorylation in rat HAPI cell lysates at 50 uM treated 30 mins before LPS challenge measured after 3 hrs by immunoblot analysis

Question: For `COc1ccc(/C=C/C(=O)c2ccc(O[C@@H]3O[C@H](CO)[C@@H](O)[C@H](O)[C@H]3O)c(OC)c2)cc1`, which inhibition (HAPI [1]) is on record?
Answer: The inhibition was “Active”.

Question: What about the inhibition (HAPI [2]) of the same compound?
Answer: Its inhibition is “Active”.

Question: And the inhibition (HAPI [3])?
Answer: The inhibition was “Active”.

Question: And the inhibition (HAPI [4])?
Answer: The inhibition was “inactive”.

Question: And the inhibition (HAPI [5])?
Answer: The inhibition was “inactive”.

Question: And the inhibition (HAPI [6])?
Answer: The inhibition was “inactive”.

Question: And the inhibition (HAPI [7])?
Answer: Its inhibition is “inactive”.

Question: And the inhibition (HAPI [8])?
Answer: The inhibition was “Active”.

Question: What about the inhibition (HAPI [9]) of the same compound?
Answer: Its inhibition is “inactive”.

Question: And the inhibition (HAPI [10])?
Answer: The inhibition was “Active”.

Question: What about the inhibition (HAPI [11]) of the same compound?
Answer: Its inhibition is “Active”.

Question: Which inhibition (HAPI [1]) does the source give for `COc1cc(C(=O)/C=C/c2ccc(O)cc2)ccc1O[C@@H]1O[C@H](CO)[C@@H](O)[C@H](O)[C@H]1O` here?
Answer: Its inhibition is “Active”.

Question: And the inhibition (HAPI [2])?
Answer: The inhibition was “Active”.

Question: How did the inhibition (HAPI [1]) turn out when `COc1cc(C(=O)/C=C/c2ccccc2)ccc1O[C@@H]1O[C@H](CO)[C@@H](O)[C@H](O)[C@H]1O` was run?
Answer: Its inhibition is “Active”.

Question: And the inhibition (HAPI [2])?
Answer: The inhibition was “Active”.

Question: What about the inhibition (HAPI [10]) of the same compound?
Answer: Its inhibition is “Active”.

Question: How did the inhibition (HAPI [1]) turn out when `CC(=O)c1ccc(O[C@@H]2O[C@H](CO)[C@@H](O)[C@H](O)[C@H]2O)cc1` was run?
Answer: The inhibition was “Active”.

Question: `CC1=CC(=O)CC(C)(C)[C@@]1(O)/C=C/[C@H](C)O[C@@H]1O[C@H](CO)[C@@H](O)[C@H](O)[C@H]1O` was tested. Which inhibition (HAPI [1]) did it give?
Answer: The inhibition was “Active”.

Question: `COc1cc(C(=O)/C=C/c2ccc(O[C@@H]3O[C@H](CO)[C@@H](O)[C@H](O)[C@H]3O)cc2)ccc1O[C@@H]1O[C@H](CO)[C@@H](O)[C@H](O)[C@H]1O` was tested. Which inhibition (HAPI [1]) did it give?
Answer: The inhibition was “Active”.

Question: With `COc1cc(C(C)=O)cc(OC)c1O[C@@H]1O[C@H](CO)[C@@H](O)[C@H](O)[C@H]1O` as the compound, how does the inhibition (HAPI [1]) read?
Answer: Its inhibition is “Active”.
